B1: tRNA (parent)
chain: CUCUCGGUAGCCAAGUUGGUUUAAGGCGCAAGACUUUAAUUUAUCACUACGAAAUCUUGAGAUCGGGCGUUCGACUCGCCCCCGGGAGAUUUUUUCCUCGAGCAA

This sample holds only a part of the variants without activity.

The variants in this series derive from B1. The series is described as follows: nonsense suppression (GFP-seq) (ratio to wild type); higher = more function; SUP4oc tRNA, yeast GFP reporter sort-seq. The method in brief: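 Yeast were grown in raffinose/galactose medium with 80 mg/L adenine, each strain bearing a genome-integrated ochre-suppressor tRNA variant from a ~3% random-mutation library, a galactose-driven GFP ochre reporter, and RFP. After sorting into GFP/RFP bins, every bin was sequenced on an Illumina platform at phred ≥30. The GFPSEQ value, a measure of nonsense suppression, is the weighted bin median GFP/RFP relative to the unmutated parent tRNA, using each variant's estimated cell share per bin as the weight. Only variants with ≥100 reads and ≥30 cells were included.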
CUCUCGGUAGCCAAGUUGGUGUAAGGCGCAAGACUUUAAUUUAUCACUACGAAAUCUUGAGAUCGGUCGUACGACUCGCCCCCGGGAGAUUUUUUCCUCGAGCAA [U21G G67U U71A]: the nonsense suppression is at most 0.026.

Take CUCUCGGUAGCCAAGUUGGUGUAAGGCGCAAGACUUUAAUUUAUCACUACGAAAUCUUGAAAUCGGGCGUUCGACUCGCCCCCGGGAGAUUUUUUCCUCGAGCAA [U21G G61A]: the nonsense suppression turned out to be 0.237.

For the variant CUCUCGGUAGCCAAGUUGGUGUAAGGCGCAAGACUUUAAUUUAUCACUACGAAAUCUUGACAUCGGGCGUUCGACUCGCCCCCGGGAGAUUUUUUCCUCGAGCAA [U21G G61C], the nonsense suppression came to 0.105.

With CUCUCGGUAGCCAAGUUGGUGUAAGGCGCAAGACUUUAAUUUAUCACUACGAAAUCUUGAUAUCGGGCGUUCGACUCGCCCCCGGGAGAUUUUUUCCUCGAGCAA [U21G G61U], the nonsense suppression came out at 0.554.

For CUCUCGGUAGCCAAGUUGGUGUAAGGCGCGAGACUUUAAUUUAUCACUACGAAAUCUUGAGAUCGGGCGUUCGACUCGCCCCCGGGAGGUUUUUUCCUCGAGCAA [U21G A30G A89G], the nonsense suppression is at most 0.026.

As for CUCUCGGUAGCCAAGUUGGUGUAAGGCGCAAGACUUUAAUUUAUCACUACGAAAUCUUGAAAUAGGGCGUUCGACUCGCCACCGGGAGAUUUUUUCCUCGAGCAA [U21G G61A C64A C81A], the nonsense suppression was at most 0.026.

CUCUCGGUAGCCAAGUUGGUGUAAGGCGCAAGACUUUAAUUUAUCACUACGAAAUCUUGAGAUCGGGCGUUCUACUCGCCCCCGGGAGAUUUUUUCCUCGAGCAA [U21G G73U]: the nonsense suppression amounted to 0.026.

In the case of CUCUCGGUAGCCAAGUUGGUGUAAGGCGCAAGACUUUAAUUUAUCACUACGAAAUCUUGAGAUCGGGCGUUCGACCCGCCCCCGGGAGAUUUUUUCCUCGAGCAA [U21G U76C], the nonsense suppression is 0.861.

Consider CUCUCGGUAGCCAAGUUGGUGGAAGGCGCAAGACUUUAAUUUAUCACUACGAAAUCUUGAGAUCGGGCGUUCGACUCGCCCCCGGGAGAUUUUUUCCUCGAGCAA [U21G U22G], for which the nonsense suppression amounted to 0.571.

For the variant CUCUCGGUAGCCAAGUUGGUGCAAGGCGCAAGACUUUAAUUUAUCACUACGAAAUCUUGAGAUCGGGCGUUCGACUCGCCCCCGGGAGAUUUUUUCCUCGAGCAA [U21G U22C], the nonsense suppression is 1.09.

Turning to CUCUCGGUAGCCAAGUUGGUGUAAGGCGCAAGACUUUAAUUUAUCACUACGAAAUCUUGAGAGCGGGCGUUCGACUCGCCCCCGGGAGAUUUUUUCCUCGAGCAA [U21G U63G], the nonsense suppression worked out at 0.0367.

CUCUCGGUAGCCAAGUUGGUGUAAGGCGCAAGACUUUAAUUUAUCACUACGAAAUCUUGAGAACGGGCGUUCGACUCGCCCCCGGGAGAUUUUUUCCUCGAGCAA [U21G U63A]: the nonsense suppression amounted to 0.636.

Regarding CUCUCGGUAGCCAAGUUGGUUAAAGGCGCAAGACUUUAAUUUAUCACUACGAAAUCUUGAGAUCGGGCGUUCGACUCGCCCCCGGGGGAUUUUUUCCUCGAGCAA [U22A A87G], the nonsense suppression amounted to 0.501.

In the case of CUCUCGGUAGCCAAGUUGGUGUAAGGCGCAAGACUUUAAUUUAUCACUACGAAACCUUGAGAUCGGGCGUUCGACUCGCCCCCGGGAGAUUUUUUCCUCGAGCAA [U21G U55C], the nonsense suppression is 0.208.

Consider CUCUCGGUAGCCAAGUUGGUGUAAGGCGCAAGACUUUAAUUUAUCACUACGAAAUCUUGAGAUCGGGCGUUCGACUCUCCCCCGGGAGAUUUUUUCCUCGAGCAA [U21G G78U], for which the nonsense suppression was determined as 0.034.

Take CUCUCGGUAGCCAAGUUGGUGGAAGGCACAAGACUUUAAUUUAUCACUACGAAAUCUUGAGAUCGGGCGUUCGACUCGCCCCCGGGAGAUUUUUUCCUCGAGCAA [U21G U22G G28A]: the nonsense suppression came to 0.206.

With CUCUCGGUAGCCAAGUUGGUGCAAGGCGCAAGACUUUAAUUUAUCACUACGAAAUCUUGAGAUCGGGCGUUCGACUCGCCCUCGGGAGAUUUUUUCCUCGAGCAA [U21G U22C C82U], the nonsense suppression was found to be 0.199.

With CUCUCGGUAGCCAAGUUGGUGUAAGGCGCAAGACUUUAAUUUAUCACUACGAAUUCUUGAGAUCGGGCGUUCGAUUCGCCCCCGGGAGAUUUUUUCCUCGAGCAA [U21G A54U C75U], the nonsense suppression is 1.23.

Take CUCUCGGUAGCCAAGUUGGUUAAAGGCGCAAGACUUUAAUUUAUCACUACGAAAUCUUGAGAUCGGGCGUUCGAUUCGCCCCCGGGAGAUUUUUUCCUCGAGCAA [U22A C75U]: the nonsense suppression stood at 1.15.

As for CUCUCGGUAGCCAAGUUGGUGUAAGGCGUAAGACUUUAAUUUAUCACUACGAAAUCUUGAGAUCGGGCGUUCGACUCGCCCCCGGGAGAUUUUUUCCUCGAGCAA [U21G C29U], the nonsense suppression was 0.809.

For CUCUCGGUAGCCAAGUUGGUUAAAGGCGCAAGACUUUAAUUUAUCACUACGAAAUCUUGAGAUCGGGCGUUCGAAUCGCCCCCGGGAGCUUUUUUCCUCGAGCAA [U22A C75A A89C], the nonsense suppression was at most 0.026.

For CUCUCGGUAGCCAAGUUGGUGUAAGGCGCAAGACUUUAAUUUAUCACUACGAAAUCUUGAGAUCGGGCGUUCGACUCGCCCCCGGGAGGUUUUUUCCUCGAGCAA [U21G A89G], the nonsense suppression is 0.0399.

For the variant CUCUCGGUAGCCAAGUUGGUGUAAGGCGCAAGACUUUAAUUUAUCACUACGAAAUCUUGAGAUCGGGCGUUCGACUCGACCCCGGGAGAUUUUUUCCUCGAGCAA [U21G C79A], the nonsense suppression was at most 0.026.

Consider CUCUCGGUAGCCAAGUUGGUUAAAGGCGCAAGACUUUAAUUUAUCACUACGAAAUCUUGAGAUCGGGCGUUCGACUCGCCCCCGGGAGAUUUUUUCCUCGAGCAA [U22A], for which the nonsense suppression turned out to be 1.13.

Turning to CUCUCGGUAGCCAAGUUGGUGUAAGGCGCAAGACUUUAAUUUAUCACUACGAAAUCUUGAGAUCGGGCGUUCGACUCGCCCCCGAGAGAUUUUUUCCUCGAGCAA [U21G G85A], the nonsense suppression came out at 1.08.

As for CUCUCGGUAGCCAAGUUGGUGUAAGGCACAGGACUUUAAUUUAUCACUACGAAAUCUUGAGAUCGGGCGUUCGACUCGCCCCCGGGAGAUUUUUUCCUCGAGCAA [U21G G28A A31G], the nonsense suppression was 0.266.

With CUCUCGGUAGCCAAGUUGGUGUAAGGCGCAAGACUUUAAUUUAUCACUACGAAAUCUUGAGAUCGGGCGUUUGACUCGCCCCGGGGAGAUUUUUUCCUCGAGCAA [U21G C72U C83G], the nonsense suppression was at most 0.026.

The values above are taken from the RNAGym collection of RNA variant scans (doi:10.1101/gad.245936.114).
